# Assay results taken from article PMC4004768 (The Journal of antibiotics, 2013).
# Key:
# B. subtilis ATCC6633 = assay: antimicrobial activity assay in liquid medium; assay type: cell-based, Bacillus subtilis
# B. subtilis ATCC 6633 [1] = assay: membrane potential by flow cytometry with DiOC2; assay type: cell-based, Bacillus subtilis; details: 0, 0.2, 2, 20 μM, triplicate flow cytometry
# Method in brief: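 Flow cytometry on bacteria exposed to the test compound at 0, 0.2, 2 and 20 μM, with DiOC2 as the membrane-potential dye. The read-out is mean fluorescence intensity averaged over triplicate measurements. An alternative read-out is the ratio of fluorescence at 610 and 530 nm.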
# B. subtilis ATCC 6633 [2] = assay: propidium iodide uptake; assay type: cell-based, Bacillus subtilis; details: B. subtilis ATCC 6633, lower efficiency than nisin
# [3] = cited from earlier work
# [4] = specific activity against B. subtilis ATCC6633, liquid medium
substance,measurement,setting,value
Geobacillin I,MIC relative to nisin,"B. subtilis ATCC6633; B. subtilis ATCC 6633, higher MIC compared to nisin",four-fold higher
same,IC50,B. subtilis ATCC6633; [4],560 ± 10 nM
same,MIC,B. subtilis ATCC6633; [4],1.0 µM
same,"change in mean fluorescence intensity (MFI), DiOC2",B. subtilis ATCC 6633 [1],significant decrease
same,efficiency in PI uptake relative to nisin,B. subtilis ATCC 6633 [2],two-fold lower
same,stability at physiological pH compared to nisin,[3],higher stability
